According to the M2OR odorant receptor database:

Key:
Settings in all cases: stereoisomer not certain
UniProt Q8VGX8 = biological target: T1, UniProt Q8VGX8
T1 sequence (whole entry): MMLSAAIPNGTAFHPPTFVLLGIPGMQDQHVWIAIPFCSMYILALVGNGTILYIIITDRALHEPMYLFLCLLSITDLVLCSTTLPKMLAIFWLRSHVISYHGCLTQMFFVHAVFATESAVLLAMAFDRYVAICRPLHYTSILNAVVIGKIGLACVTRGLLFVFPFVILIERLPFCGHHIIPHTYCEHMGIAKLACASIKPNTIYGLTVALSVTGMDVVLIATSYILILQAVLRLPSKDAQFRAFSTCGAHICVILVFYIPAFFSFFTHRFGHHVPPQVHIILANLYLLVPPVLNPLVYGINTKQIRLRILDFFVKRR
In short: (§1)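 Transient luciferase assays in mammalian cell lines were common, though methods varied by source. The values come from published papers and their supplementary material, with extra details from the original authors when needed. Responsive refers to a measured signal the original authors judged statistically different from baseline, and non-responsive (inactive) to the remainder.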

UniProt Q8VGY6 = biological target: T2, UniProt Q8VGY6
T2 sequence (whole entry): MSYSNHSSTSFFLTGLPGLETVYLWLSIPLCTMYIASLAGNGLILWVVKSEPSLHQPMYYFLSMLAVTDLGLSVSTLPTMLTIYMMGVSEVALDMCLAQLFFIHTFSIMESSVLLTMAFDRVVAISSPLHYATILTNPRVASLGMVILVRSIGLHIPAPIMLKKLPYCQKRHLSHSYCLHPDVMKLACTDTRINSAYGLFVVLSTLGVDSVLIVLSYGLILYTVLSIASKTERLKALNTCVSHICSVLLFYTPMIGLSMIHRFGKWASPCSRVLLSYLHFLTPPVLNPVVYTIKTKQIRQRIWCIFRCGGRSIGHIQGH
In short: as §1

UniProt Q8VGZ2 = biological target: T3, UniProt Q8VGZ2
T3 sequence (whole entry): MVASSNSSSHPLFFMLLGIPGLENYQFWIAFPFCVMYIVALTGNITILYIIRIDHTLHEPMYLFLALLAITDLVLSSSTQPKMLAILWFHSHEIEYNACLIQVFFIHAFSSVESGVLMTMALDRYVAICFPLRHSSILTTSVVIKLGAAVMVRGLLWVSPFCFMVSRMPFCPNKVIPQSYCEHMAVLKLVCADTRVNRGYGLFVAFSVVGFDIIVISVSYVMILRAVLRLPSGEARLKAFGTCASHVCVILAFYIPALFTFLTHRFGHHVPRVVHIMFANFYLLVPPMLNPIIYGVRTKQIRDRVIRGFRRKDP
In short: as §1

UniProt Q8VGZ7 = biological target: T4, UniProt Q8VGZ7
T4 sequence (whole entry): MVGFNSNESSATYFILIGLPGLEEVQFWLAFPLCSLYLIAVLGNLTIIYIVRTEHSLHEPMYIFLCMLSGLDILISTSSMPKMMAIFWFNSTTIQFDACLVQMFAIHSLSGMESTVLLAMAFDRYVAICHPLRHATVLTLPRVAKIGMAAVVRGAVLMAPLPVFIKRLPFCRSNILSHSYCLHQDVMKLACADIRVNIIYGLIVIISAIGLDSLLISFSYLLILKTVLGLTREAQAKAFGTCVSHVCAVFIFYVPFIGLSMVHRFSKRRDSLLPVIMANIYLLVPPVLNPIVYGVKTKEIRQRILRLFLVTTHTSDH
In short: as §1

UniProt Q8VH10 = biological target: T5, UniProt Q8VH10
T5 sequence (whole entry): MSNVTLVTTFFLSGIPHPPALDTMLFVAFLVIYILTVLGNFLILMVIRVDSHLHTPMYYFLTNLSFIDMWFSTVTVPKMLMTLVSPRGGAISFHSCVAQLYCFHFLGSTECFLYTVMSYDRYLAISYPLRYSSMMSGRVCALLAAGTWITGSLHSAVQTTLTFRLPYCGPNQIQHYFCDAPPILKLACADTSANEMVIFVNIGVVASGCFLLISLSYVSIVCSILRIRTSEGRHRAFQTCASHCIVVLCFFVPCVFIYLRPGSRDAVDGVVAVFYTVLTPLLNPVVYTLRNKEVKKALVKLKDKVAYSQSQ
In short: as §1

UniProt Q8VH16 = biological target: T6, UniProt Q8VH16
T6 sequence (whole entry): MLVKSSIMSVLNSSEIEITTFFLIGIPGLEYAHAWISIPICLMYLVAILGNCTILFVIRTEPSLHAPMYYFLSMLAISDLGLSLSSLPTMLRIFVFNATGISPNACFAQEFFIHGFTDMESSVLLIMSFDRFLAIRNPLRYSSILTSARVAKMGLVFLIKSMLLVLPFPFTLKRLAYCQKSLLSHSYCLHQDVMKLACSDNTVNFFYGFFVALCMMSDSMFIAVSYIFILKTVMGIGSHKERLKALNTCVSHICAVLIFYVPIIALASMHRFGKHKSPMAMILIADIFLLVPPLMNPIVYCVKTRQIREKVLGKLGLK
In short: as §1

UniProt Q8VH18 = biological target: T7, UniProt Q8VH18
T7 sequence (whole entry): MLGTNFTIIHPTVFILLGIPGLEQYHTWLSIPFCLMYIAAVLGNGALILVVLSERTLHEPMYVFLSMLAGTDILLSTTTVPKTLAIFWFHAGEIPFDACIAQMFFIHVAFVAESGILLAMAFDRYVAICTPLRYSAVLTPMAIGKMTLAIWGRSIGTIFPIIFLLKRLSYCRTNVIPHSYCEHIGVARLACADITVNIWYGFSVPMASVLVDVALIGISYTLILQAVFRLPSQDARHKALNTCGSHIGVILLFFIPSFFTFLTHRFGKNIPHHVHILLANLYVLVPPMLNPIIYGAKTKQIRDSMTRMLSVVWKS
In short: as §1

UniProt Q8VH20 = biological target: T8, UniProt Q8VH20
T8 sequence (whole entry): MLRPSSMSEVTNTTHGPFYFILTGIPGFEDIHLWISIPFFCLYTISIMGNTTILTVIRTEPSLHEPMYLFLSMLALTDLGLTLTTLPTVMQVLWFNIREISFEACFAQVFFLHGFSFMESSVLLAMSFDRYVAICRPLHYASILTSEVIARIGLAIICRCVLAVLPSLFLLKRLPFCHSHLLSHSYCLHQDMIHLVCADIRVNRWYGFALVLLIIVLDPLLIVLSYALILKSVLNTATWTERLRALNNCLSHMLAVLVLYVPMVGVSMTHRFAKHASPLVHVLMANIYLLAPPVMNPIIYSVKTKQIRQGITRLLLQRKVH
In short: as §1

UniProt Q8VH21 = biological target: T9, UniProt Q8VH21
T9 sequence (whole entry): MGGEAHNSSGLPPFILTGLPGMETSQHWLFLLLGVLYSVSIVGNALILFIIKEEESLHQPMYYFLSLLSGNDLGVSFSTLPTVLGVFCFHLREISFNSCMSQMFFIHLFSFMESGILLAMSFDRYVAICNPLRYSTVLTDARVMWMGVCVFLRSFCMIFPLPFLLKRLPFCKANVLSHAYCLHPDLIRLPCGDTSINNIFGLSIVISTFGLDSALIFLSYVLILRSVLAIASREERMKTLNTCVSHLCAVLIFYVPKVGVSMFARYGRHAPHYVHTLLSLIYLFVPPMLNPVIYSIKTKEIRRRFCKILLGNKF
In short: as §1

UniProt Q924H8 = biological target: T10, UniProt Q924H8
T10 sequence (whole entry): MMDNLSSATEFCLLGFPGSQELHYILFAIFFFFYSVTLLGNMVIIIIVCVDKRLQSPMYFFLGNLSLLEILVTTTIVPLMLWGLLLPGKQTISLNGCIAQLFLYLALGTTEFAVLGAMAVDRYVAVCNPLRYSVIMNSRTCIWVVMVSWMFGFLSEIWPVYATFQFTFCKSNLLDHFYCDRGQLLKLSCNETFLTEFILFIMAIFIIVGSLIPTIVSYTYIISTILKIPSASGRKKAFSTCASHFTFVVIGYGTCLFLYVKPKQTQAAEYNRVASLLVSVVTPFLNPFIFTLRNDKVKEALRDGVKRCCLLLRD
In short: as §1

UniProt Q924X8 = biological target: T11, UniProt Q924X8
T11 sequence (whole entry): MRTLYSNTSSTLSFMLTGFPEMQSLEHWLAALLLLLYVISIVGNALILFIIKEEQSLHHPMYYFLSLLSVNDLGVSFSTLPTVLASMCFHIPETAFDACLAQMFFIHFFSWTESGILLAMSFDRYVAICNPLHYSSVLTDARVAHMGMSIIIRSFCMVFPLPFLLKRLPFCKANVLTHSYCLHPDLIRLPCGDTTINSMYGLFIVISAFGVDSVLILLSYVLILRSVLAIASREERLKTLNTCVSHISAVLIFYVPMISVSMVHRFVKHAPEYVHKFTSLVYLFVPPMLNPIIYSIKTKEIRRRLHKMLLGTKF
In short: as §1

UniProt Q9EPN9 = biological target: T12, UniProt Q9EPN9
T12 sequence (whole entry): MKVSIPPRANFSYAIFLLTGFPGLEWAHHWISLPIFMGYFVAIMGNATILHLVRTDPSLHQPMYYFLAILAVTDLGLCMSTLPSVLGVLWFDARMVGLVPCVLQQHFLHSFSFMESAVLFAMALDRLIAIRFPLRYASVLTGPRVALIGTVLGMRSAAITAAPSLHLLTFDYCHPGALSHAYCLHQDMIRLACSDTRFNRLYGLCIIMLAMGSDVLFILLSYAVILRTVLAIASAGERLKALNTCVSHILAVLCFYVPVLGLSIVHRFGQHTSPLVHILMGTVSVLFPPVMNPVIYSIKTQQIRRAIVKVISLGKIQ
In short: as §1

UniProt Q9R0K2 = biological target: UniProt Q9R0K2
In short: as §1

UniProt Q9WU86 = biological target: T13, UniProt Q9WU86
T13 sequence (whole entry): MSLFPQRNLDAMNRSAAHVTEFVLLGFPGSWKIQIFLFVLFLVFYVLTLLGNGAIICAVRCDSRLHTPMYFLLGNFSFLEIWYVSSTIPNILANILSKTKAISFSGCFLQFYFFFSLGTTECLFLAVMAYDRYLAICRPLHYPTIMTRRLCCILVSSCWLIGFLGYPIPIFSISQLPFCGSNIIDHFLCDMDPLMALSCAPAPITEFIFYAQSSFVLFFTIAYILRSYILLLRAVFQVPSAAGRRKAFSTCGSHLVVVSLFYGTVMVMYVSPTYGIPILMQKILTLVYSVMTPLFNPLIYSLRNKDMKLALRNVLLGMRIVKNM
In short: as §1

UniProt Q9WU94 = biological target: T14, UniProt Q9WU94
T14 sequence (whole entry): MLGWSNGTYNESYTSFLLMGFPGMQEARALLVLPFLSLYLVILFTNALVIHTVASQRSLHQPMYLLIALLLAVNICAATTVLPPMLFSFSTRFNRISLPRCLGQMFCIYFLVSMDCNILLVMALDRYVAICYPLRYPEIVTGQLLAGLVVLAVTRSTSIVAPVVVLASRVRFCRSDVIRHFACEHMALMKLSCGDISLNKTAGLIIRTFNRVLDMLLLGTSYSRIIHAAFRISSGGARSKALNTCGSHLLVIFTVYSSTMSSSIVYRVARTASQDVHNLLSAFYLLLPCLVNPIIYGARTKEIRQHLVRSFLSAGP
In short: as §1

UniProt Q9WVD7 = biological target: T15, UniProt Q9WVD7
T15 sequence (whole entry): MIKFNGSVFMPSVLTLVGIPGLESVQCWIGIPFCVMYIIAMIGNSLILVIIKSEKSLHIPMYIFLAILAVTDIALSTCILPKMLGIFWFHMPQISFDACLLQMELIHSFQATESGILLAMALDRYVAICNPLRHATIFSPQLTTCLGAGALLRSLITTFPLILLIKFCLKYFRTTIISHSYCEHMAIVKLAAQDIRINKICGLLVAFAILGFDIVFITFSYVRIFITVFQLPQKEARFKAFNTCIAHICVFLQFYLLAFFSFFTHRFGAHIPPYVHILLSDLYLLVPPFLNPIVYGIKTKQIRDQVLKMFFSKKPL
In short: as §1

UniProt Q99NH4 = biological target: T16, UniProt Q99NH4
T16 sequence (whole entry): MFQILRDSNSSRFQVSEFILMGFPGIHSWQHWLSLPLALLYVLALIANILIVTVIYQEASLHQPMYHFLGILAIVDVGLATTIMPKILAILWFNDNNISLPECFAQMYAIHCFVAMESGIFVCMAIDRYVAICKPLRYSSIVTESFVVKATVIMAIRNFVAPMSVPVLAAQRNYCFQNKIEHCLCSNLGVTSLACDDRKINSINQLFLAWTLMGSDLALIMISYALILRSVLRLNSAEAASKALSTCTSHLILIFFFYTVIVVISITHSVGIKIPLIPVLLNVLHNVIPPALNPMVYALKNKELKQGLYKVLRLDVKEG
In short: as §1

Measured: odorant receptor agonist call

Chain of UniProt Q9R0K2 (Q9R0K2 as listed by the source): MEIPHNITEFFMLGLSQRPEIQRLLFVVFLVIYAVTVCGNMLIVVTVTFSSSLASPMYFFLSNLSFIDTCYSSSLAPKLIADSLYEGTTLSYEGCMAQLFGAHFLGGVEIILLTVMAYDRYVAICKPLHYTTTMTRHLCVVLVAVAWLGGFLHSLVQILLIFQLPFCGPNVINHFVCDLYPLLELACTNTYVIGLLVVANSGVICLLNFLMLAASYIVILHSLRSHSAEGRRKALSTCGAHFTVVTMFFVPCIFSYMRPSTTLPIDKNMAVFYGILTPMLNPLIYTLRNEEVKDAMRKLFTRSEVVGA

CCCCCCCCO
active: UniProt Q8VH18 | UniProt Q9WVD7
not listed: UniProt Q99NH4
inactive: all other assays above

CCCCCCCCCCO
not listed: UniProt Q8VH18 | UniProt Q924X8 | UniProt Q9WU94 | UniProt Q9WVD7
inactive: all other assays above

CCCCCC=O
not listed: UniProt Q8VH18 | UniProt Q924X8 | UniProt Q9WU94 | UniProt Q9WVD7
inactive: all other assays above

C=CCOC(=O)CCCCCC
not listed: UniProt Q8VH18 | UniProt Q924X8 | UniProt Q9WU94 | UniProt Q9WVD7 | UniProt Q99NH4
inactive: all other assays above

CCOC(=O)C(C)C
not listed: UniProt Q8VH18 | UniProt Q924X8 | UniProt Q9WU94 | UniProt Q9WVD7 | UniProt Q99NH4
inactive: all other assays above

CCCCC(=O)CC
not listed: UniProt Q8VH18 | UniProt Q924X8 | UniProt Q9WU94 | UniProt Q9WVD7 | UniProt Q99NH4
inactive: all other assays above

O=C1Cc2ccccc2O1
not listed: UniProt Q8VH18 | UniProt Q924X8 | UniProt Q9WU94 | UniProt Q9WVD7 | UniProt Q99NH4
inactive: all other assays above

CCCCCCCCCO
active: UniProt Q8VH18 | UniProt Q9WVD7
not listed: UniProt Q99NH4
inactive: all other assays above

CC(=O)OCC=C(C)C
not listed: UniProt Q8VH18 | UniProt Q924X8 | UniProt Q9WU94 | UniProt Q9WVD7 | UniProt Q99NH4
inactive: all other assays above

CCCCCCOC(C)=O
not listed: UniProt Q8VH18 | UniProt Q924X8 | UniProt Q9WU94 | UniProt Q9WVD7 | UniProt Q99NH4
inactive: all other assays above
